From ChEMBL document CHEMBL4428023, “1,4-Dihydropyridines Active on the SIRT1/AMPK Pathway Ameliorate Skin Repair and Mitochondrial Function and Exhibit Inhibition of Proliferation in Cancer Cells” (J Med Chem, 2016)
Activity calls are given as the source filed them. The calls are words filed in the database; no cut-off is given here.

How the values were obtained:
[1] = target: T1, NAD-dependent protein deacetylase sirtuin-1 (Homo sapiens) (UniProt Q96EB6); experiment: Activation of full-length GST-tagged recombinant human SIRT1 assessed as enzyme activity obtained without subtraction of intrinsic fluorescence using p53-based untagged peptide as substrate at 50 uM after 30 mins by SIRTainty assay
T1 sequence (whole entry): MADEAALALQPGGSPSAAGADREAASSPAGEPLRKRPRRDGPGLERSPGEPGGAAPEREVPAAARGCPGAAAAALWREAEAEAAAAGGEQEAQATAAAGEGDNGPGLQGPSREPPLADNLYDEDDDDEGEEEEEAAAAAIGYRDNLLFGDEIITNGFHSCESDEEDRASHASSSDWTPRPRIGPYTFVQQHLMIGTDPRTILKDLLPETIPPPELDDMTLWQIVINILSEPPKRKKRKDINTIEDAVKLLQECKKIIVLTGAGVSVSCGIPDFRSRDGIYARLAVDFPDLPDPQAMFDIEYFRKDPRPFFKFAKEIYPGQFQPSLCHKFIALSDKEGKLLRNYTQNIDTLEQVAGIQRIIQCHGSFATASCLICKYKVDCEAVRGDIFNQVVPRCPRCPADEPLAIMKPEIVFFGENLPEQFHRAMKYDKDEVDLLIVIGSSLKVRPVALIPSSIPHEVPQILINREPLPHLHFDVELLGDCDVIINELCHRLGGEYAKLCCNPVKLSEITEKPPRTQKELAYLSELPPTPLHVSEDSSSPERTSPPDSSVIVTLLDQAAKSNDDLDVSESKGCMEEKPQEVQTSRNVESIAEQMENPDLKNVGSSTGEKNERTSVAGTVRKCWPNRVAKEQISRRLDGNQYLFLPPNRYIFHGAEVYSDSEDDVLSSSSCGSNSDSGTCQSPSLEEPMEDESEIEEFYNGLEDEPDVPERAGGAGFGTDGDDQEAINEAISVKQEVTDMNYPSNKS

[2] = target: T1, NAD-dependent protein deacetylase sirtuin-1 (Homo sapiens); experiment: Activation of full-length GST-tagged recombinant human SIRT1 assessed as enzyme activity obtained with subtraction of intrinsic fluorescence using p53-based untagged peptide as substrate at 50 uM after 30 mins by SIRTainty assay
[3] = target: 3',5'-cyclic-AMP phosphodiesterase 4D (Homo sapiens) (UniProt Q08499); experiment: Inhibition of recombinant human PDE4D assessed as phosphate release using cAMP as substrate at 50 uM after 60 mins by malachite green assay
Chain of 3',5'-cyclic-AMP phosphodiesterase 4D (Homo sapiens) (Q08499 whole entry): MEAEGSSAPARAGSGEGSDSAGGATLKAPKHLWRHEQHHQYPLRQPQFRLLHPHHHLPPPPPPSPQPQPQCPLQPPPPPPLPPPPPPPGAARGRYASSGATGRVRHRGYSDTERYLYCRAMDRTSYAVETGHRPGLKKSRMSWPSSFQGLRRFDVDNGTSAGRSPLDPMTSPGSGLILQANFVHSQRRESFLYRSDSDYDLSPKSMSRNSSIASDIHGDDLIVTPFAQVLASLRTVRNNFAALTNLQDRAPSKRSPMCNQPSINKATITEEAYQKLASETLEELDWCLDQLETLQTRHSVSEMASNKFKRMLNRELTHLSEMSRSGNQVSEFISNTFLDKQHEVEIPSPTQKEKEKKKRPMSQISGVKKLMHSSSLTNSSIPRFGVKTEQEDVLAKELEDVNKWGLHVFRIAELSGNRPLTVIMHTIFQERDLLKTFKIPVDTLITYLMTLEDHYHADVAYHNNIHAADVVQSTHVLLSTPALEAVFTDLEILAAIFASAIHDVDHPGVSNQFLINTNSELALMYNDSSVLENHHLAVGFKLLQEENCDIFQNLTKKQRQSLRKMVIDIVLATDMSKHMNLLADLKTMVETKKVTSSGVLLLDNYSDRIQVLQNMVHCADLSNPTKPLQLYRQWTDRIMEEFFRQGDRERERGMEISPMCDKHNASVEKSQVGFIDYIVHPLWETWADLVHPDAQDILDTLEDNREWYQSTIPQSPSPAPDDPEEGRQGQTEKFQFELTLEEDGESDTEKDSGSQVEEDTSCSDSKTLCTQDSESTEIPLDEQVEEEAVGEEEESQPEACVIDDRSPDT
How it was run: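 Recombinant human PDE4D (20 mU) in 10 mM Tris-HCl pH 7.4 with cAMP substrate. Compounds at 50 µM in DMSO; rolipram 10 µM as positive control. Incubated 60 min at 37 °C, then phosphate release measured by malachite green absorbance at 620 nm. Mean of three determinations.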

HaCaT [4] = experiment: Activation of AMPK/SIRT1 in human HaCaT cells assessed as nitric oxide production at 1 uM incubated for 1 hr by DAF-2D staining-based fluorescence assay; assay type: cell-based
How it was run: (§1)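 HaCaT keratinocytes grown in DMEM with 10% FBS and antibiotics. Cells treated 1 h (single-point 1 µM; dose-response at 5, 25, 50 µM). 5 µM DAF-2D added to complete medium. Cells then washed in PBS, trypsinized and analysed by flow cytometry for DAF fluorescence (ex 485/em 538 nm). Read-out is % DAF-positive cells relative to DMSO control.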

[5] = target: T1, NAD-dependent protein deacetylase sirtuin-1 (Homo sapiens); experiment: Activation of SIRT1 in human HaCaT cells assessed as H4K16 deacetylation at 1 uM after 1 hr by Western blotting method; assay type: cell-based
How it was run: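 HaCaT cells treated 1 h at 1 µM, DMSO as solvent control. Cells lysed in Laemmli buffer and immunoblotted for acetyl-H4K16 (1:1000), with total histone H4 as loading control. Bands quantified by densitometry. At least three independent experiments.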

[6] = target: T1, NAD-dependent protein deacetylase sirtuin-1 (Homo sapiens); experiment: Activation of SIRT1 in […] at 1 uM by fluorimetric assay; assay type: cell-free; conditions: HaCaT, TDE = time-dependent effect
Mus musculus [7] = experiment: Wound healing activity in CD1 mouse assessed as increased wound closure at 1 uM administered topically on wound everyday for 14 days by biopsy punch assay; assay type: functional, organism-based
How it was run: (§2)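 Male CD1 mice, 8 weeks old, anaesthetized i.p. with medetomidine 1 mg/kg plus ketamine 75 mg/kg, then biopsy-punch wounded. Compound (1 µM) in 20 µL saline applied directly to the wound daily for 14 days; solvent-treated group as control. Epithelial gap and % wound closure followed over time.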

Mus musculus [8] = experiment: Wound healing activity in CD1 mouse assessed as decrease in epithelial gap at 1 uM administered topically on wound everyday for 14 days by biopsy punch assay; assay type: functional, organism-based
How it was run: as §2

HaCaT [9] = experiment: Activation of AMPK/SIRT1 in human HaCaT cells assessed as nitric oxide production incubated for 1 hr by DAF-2D staining-based fluorescence assay; assay type: cell-based
How it was run: as §1

Activity [1] [%] | Activity [2] [%] | SMILES | further results
221 | 133 | CCOC(=O)C1=CN(Cc2ccccc2)C=C(C(=O)OCC)C1c1cncs1 | –
179 | – | CCOC(=O)C1=CN(C(=O)c2cccc3ccccc23)C=C(C(=O)OCC)C1c1ccccc1 | –
198 | 108 | CCOC(=O)C1=CN(Cc2ccccc2)C=C(C(N)=O)C1c1ccccc1 (centres undefined) | –
194 | 165 | NC(=O)C1=CN(Cc2ccccc2)C=C(C(N)=O)C1c1cncs1 | –
235 | 207 | CCOC(=O)C1=CN(C(=O)c2ccc3ccccc3c2)C=C(C(=O)OCC)C1c1ccccc1 | inhibition [3]: inactive
174 | 132 | O=C(O)C1=CN(Cc2ccccc2)C=C(C(=O)O)C1c1nccs1 | –
187 | – | CCOC(=O)C1=CN(Cc2ccccc2)C=C(C(=O)OCC)C1c1cccc2ccccc12 | –
324 | 283 | CCOC(=O)C1=CN(Cc2ccccc2)C=C(C(=O)OCC)C1c1cnc2ccccc2c1 | Activity (HaCaT [4]): Active
231 | 191 | CCOC(=O)C1=CN(C(=O)c2ccccc2)C=C(C(=O)OCC)C1c1ccc(Cl)cc1 | –
183 | 140 | CCOC(=O)C1=CN(C(=O)c2ccccc2)C=C(C(=O)OCC)C1c1ccccc1C | –
217 | 164 | CCOC(=O)C1=CN(Cc2ccccc2)C=C(C(=O)OCC)C1c1ccccc1 | Activity (HaCaT [4]): Active; Activity [5]: Active; inhibition [3]: inactive
21 | 21 | O=C(O)C1=CN(Cc2ccccc2)C=C(C(=O)O)C1c1cccs1 | –
246 | 117 | CCOC(=O)C1=CN(Cc2ccccc2)C=C(C(=O)OCC)C1c1cccs1 | –
209 | 167 | O=C(O)C1=CN(Cc2ccccc2)C=C(C(=O)O)C1c1cnc2ccccc2c1 | –
128 | 67 | NC(=O)C1=CN(Cc2ccccc2)C=C(C(N)=O)C1c1ccc2ccccc2c1 | –
300 | 282 | CCOC(=O)C1=CN(Cc2ccccc2)C=C(C(=O)OCC)C1c1nccs1 | Activity (HaCaT [4]): Active
285 | 285 | O=C(O)C1=CN(Cc2ccccc2)C=C(C(=O)O)C1c1ccc(-c2ccccc2)cc1 | inhibition [3]: inactive
184 | 143 | CCOC(=O)C1=CN(C(=O)c2ccccc2)C=C(C(=O)OCC)C1c1ccccc1Cl | –
282 | 100 | CCOC(=O)C1=CN(Cc2ccccc2)C=C(C(=O)OCC)C1c1ccc2ccccc2c1 | –
56 | 45 | O=C(O)C1=CN(Cc2ccccc2)C=C(C(=O)O)C1c1ccsc1 | –
169 | 130 | CCOC(=O)C1=CN(S(=O)(=O)c2ccccc2)C=C(C(=O)OCC)C1c1ccccc1 | –
116 | – | O=C(O)C1=CN(Cc2ccccc2)C=C(C(=O)O)C1c1ccc2ccccc2c1 | –
110 | 110 | CC1=C(C(N)=O)C(c2ccccc2)C(C(N)=O)=C(C)N1Cc1ccccc1 | –
197 | 147 | NC(=O)C1=CN(Cc2ccccc2)C=C(C(N)=O)C1c1cnc2ccccc2c1 | –
193 | 152 | N#CC1=CN(Cc2ccccc2)C=C(C#N)C1c1ccccc1 | –
294 | 64 | CCOC(=O)C1=CN(Cc2ccccc2)C=C(C(=O)OCC)C1c1ccco1 | Activity (HaCaT [4]): Active; Activity [6]: Tde; Activity (Mus musculus [7]): Active; Activity (Mus musculus [8]): Active; Activity [5]: Active; inhibition [3]: inactive; Activity (HaCaT [9]): Dose-dependent effect
156 | 117 | CCOC(=O)C1=CN(C(=O)c2ccccc2)C=C(C(=O)OCC)C1c1cccc(OC)c1 | –

Activity [1] [%] | Activity [2] [%] | SMILES | further results
55 | 49 | NC(=O)C1=CN(Cc2ccccc2)C=C(C(N)=O)C1c1cccs1 | –
– | – | Oc1ccc(/C=C/c2cc(O)cc(O)c2)cc1 | Activity [6]: Tde; Activity [5]: Active
231 | 188 | NC(=O)C1=CN(Cc2ccccc2)C=C(C(N)=O)C1c1nccs1 | –
206 | 165 | CCOC(=O)C1=CN(C(=O)c2cnc3ccccc3n2)C=C(C(=O)OCC)C1c1ccccc1 | –
96 | – | NC(=O)C1=CN(Cc2ccccc2)C=C(C(N)=O)C1c1ccc(-c2ccccc2)cc1 | –
114 | 114 | CCOC(=O)C1=C(C)N(Cc2ccccc2)C(C)=C(C(=O)OCC)C1c1ccccc1 | –
209 | – | O=C(Nc1ccccc1-c1cn2c(CN3CCNCC3)csc2n1)c1cnc2ccccc2n1 | –
144 | 103 | CCOC(=O)C1=CN(C(=O)c2ccccc2)C=C(C(=O)OCC)C1c1ccc(C)cc1 | –
163 | 127 | CCOC(=O)C1=CN(C(=O)c2ccccc2)C=C(C(=O)OCC)C1c1cccc(Cl)c1 | –
127 | 37 | NC(=O)C1=CN(Cc2ccccc2)C=C(C(N)=O)C1c1cc2ccccc2s1 | –
173 | 131 | CCOC(=O)C1=CN(C(=O)c2ccccc2)C=C(C(=O)OCC)C1c1ccc(OC)cc1 | –
186 | 140 | CCOC(=O)C1=CN(C(=O)c2ccccc2)C=C(C(=O)OCC)C1c1cccc(C)c1 | –
206 | 158 | CCOC(=O)C1=CN(C(=O)OCc2ccccc2)C=C(C(=O)OCC)C1c1ccccc1 | –
170 | 127 | CCOC(=O)C1=CN(C(=O)c2ccccc2)C=C(C(=O)OCC)C1c1ccccc1OC | –
108 | 94 | O=C(O)C1=CN(Cc2ccccc2)C=C(C(=O)O)C1c1cccc2ccccc12 | –
172 | 128 | O=C(O)C1=CN(Cc2ccccc2)C=C(C(=O)O)C1c1cncs1 | –
218 | 97 | NC(=O)C1=CN(Cc2ccccc2)C=C(C(N)=O)C1c1ccsc1 | –
242 | 171 | CCOC(=O)C1=CN(C(=O)c2cnccn2)C=C(C(=O)OCC)C1c1ccccc1 | –
149 | 160 | NC(=O)C1=CN(Cc2ccccc2)C=C(C(=O)O)C1c1ccccc1 (centres undefined) | –
38 | 7 | O=C(O)C1=CN(Cc2ccccc2)C=C(C(=O)O)C1c1cc2ccccc2s1 | –
103 | 102 | CC1=C(C(=O)O)C(c2ccccc2)C(C(=O)O)=C(C)N1Cc1ccccc1 | –
77 | 62 | NC(=O)C1=CN(Cc2ccccc2)C=C(C(N)=O)C1c1ccco1 | –
61 | 61 | CCOC(=O)C1=CN(Cc2ccccc2)C=C(C(=O)OCC)C1c1ccc(-c2ccccc2)cc1 | –
196 | 105 | CCOC(=O)C1=CN(Cc2ccccc2)C=C(C(=O)O)C1c1ccccc1 (centres undefined) | –
145 | – | NC(=O)C1=CN(Cc2ccccc2)C=C(C(N)=O)C1c1cccc2ccccc12 | –
139 | 39 | CCOC(=O)C1=CN(Cc2ccccc2)C=C(C(=O)OCC)C1c1cc2ccccc2s1 | –
